Measurements taken from ChEMBL document CHEMBL1136954, “Toward the back-up of boceprevir (SCH 503034): discovery of new extended P4-capped ketoamide inhibitors of hepatitis C virus NS3 serine protease with improved potency and pharmacokinetic profiles” (J Med Chem, 2009).

Experiments:
Hepatitis C virus = test: Antiviral activity against Hepatitis C virus genotype 1 infected in human hepatocytes by replicon assay; format: functional, Hepacivirus hominis; settings: genotype 1, Hepatocyte
Procedure, shortened: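 HCV genotype 1 replicon cell assay; EC90 reported, within 3-fold at 95% confidence for a single assay and within 2-fold for multiple assays.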

[1] = AUC (0 to 6 hrs) in rat at 10 mg/kg, po; format: ADME, organism-based; parameters: time < 6 hr, dose 10 mg/kg, route oral; settings: plasma
[2] = Inhibition of HCV NS4A-tethered single chain NS3 serine protease by spectrophotometric assay; parameters: species or system Hepacivirus hominis
Procedure, shortened: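 Continuous assay with NS4A-tethered single-chain NS3 serine protease; potency given as Ki*.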

[3] = Cytotoxicity against human hepatocytes assessed as effect on GAPDH RNA level […]; format: cell-based, Hepatocyte
Procedure, shortened: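 Counter-screen for cellular toxicity measuring GAPDH; CC50 reported.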

[4] = Drug level in rat liver at 10 mg/kg, po after 6 hrs; format: ADME, organism-based; parameters: dose 10 mg/kg, route oral; settings: read-out: Drug uptake
Procedure, shortened: (§1)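 Rapid rat oral screen, 2 animals, PO vehicle 40% HPBCD; compound concentration measured in liver at 6 h, or at 8 h where footnoted; plasma AUC taken over 0-6 h.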

[5] = Metabolic stability in cynomolgus monkey bile assessed as recovery of radioactivity at 2 mg/kg, po after 24 hrs; format: ADME, organism-based, Macaca fascicularis; parameters: dose 2 mg/kg, route oral; settings: in vivo
Procedure, shortened: (§2)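 Two cynomolgus monkeys given the 14C-labelled ketoamide orally at 2 mg/kg; radioactivity collected in bile and urine over 0-24 h and expressed as % of oral dose; plasma also sampled.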

[6] = Volume of distribution at steady state in rat at 10 mg/kg, po and at 10 mg/kg, iv; format: ADME, organism-based; settings: in vivo, read-out: Vdss
Procedure, shortened: (§3)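 Rats dosed PO and IV at 10 mpk, 3 animals per route; IV given in 40% HPBCD, PO in 0.4% MC.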

[7] = AUC in rat at 10 mg/kg, iv; format: ADME, organism-based; parameters: dose 10 mg/kg, route intravenous; settings: plasma
[8] = Half life in rat at 10 mg/kg, iv; format: ADME, organism-based; parameters: dose 10 mg/kg, route intravenous; settings: in vivo; procedure, shortened: as §3
[9] = Volume of distribution at steady state in cynomolgus monkey at 3 mg/kg, po and at 3 mg/kg, iv; format: ADME, organism-based, Macaca fascicularis; settings: in vivo, read-out: Vdss
Procedure, shortened: (§4)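 Cynomolgus monkey dosed PO and IV at 3 mpk, 3 animals per route; IV vehicle 20% HPBCD, PO vehicle 0.4% MC. AUC in µM·h, t1/2 in h, clearance mL/min/kg, Vd(ss) L/kg, F in %.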

[10] = AUC in cynomolgus monkey at 3 mg/kg, po; format: ADME, organism-based, Macaca fascicularis; parameters: dose 3 mg/kg, route oral; settings: plasma; procedure, shortened: as §4
[11] = Metabolic stability in cynomolgus monkey urine assessed as recovery of radioactivity at 2 mg/kg, po after 24 hrs; format: ADME, organism-based, Macaca fascicularis; parameters: dose 2 mg/kg, route oral; settings: in vivo; procedure, shortened: as §2
[12] = Oral bioavailability in cynomolgus monkey at 3 mg/kg; format: ADME, organism-based, Macaca fascicularis; settings: in vivo; procedure, shortened: as §4
[13] = Clearance in rat at 10 mg/kg, po and at 10 mg/kg, iv; format: ADME, organism-based; settings: in vivo; procedure, shortened: as §3
[14] = Half life in cynomolgus monkey at 3 mg/kg, iv; format: ADME, organism-based, Macaca fascicularis; parameters: dose 3 mg/kg, route intravenous; settings: in vivo; procedure, shortened: as §4
[15] = Oral bioavailability in rat at 10 mg/kg; format: ADME, organism-based; settings: in vivo; procedure, shortened: as §3
[16] = Clearance in cynomolgus monkey at 3 mg/kg, po and at 3 mg/kg, iv; format: ADME, organism-based, Macaca fascicularis; settings: in vivo; procedure, shortened: as §4
[17] = AUC in cynomolgus monkey at 3 mg/kg, iv; format: ADME, organism-based, Macaca fascicularis; parameters: dose 3 mg/kg, route intravenous; settings: plasma; procedure, shortened: as §4
[18] = AUC in rat at 10 mg/kg, po; format: ADME, organism-based; parameters: dose 10 mg/kg, route oral; settings: plasma; procedure, shortened: as §3
[19] = Drug level in rat liver at 10 mg/kg, po after 8 hrs; format: ADME, organism-based; parameters: dose 10 mg/kg, route oral; settings: read-out: Drug uptake; procedure, shortened: as §1

| Structure (SMILES) | EC90 (Hepatitis C virus) | AUC(0-t) at 6 h [1] | Ki [2] | CC50 [3] | concentration at 6 h [4] | further results |
| --- | --- | --- | --- | --- | --- | --- |
| CC(C)[C@H](NC(=O)N[C@H](C(=O)N1C[C@H]2[C@@H]([C@H]1C(=O)NC(CC1CC1)C(=O)C(N)=O)C2(C)C)C(C)(C)C)C(=O)C1CC1 (mixture of isomers) | 100 nM | 0.12 µM·h | 7 nM | > 5000 nM |  |  |
| C=CCNC(=O)C(=O)C(CCC)NC(=O)[C@@H]1[C@@H]2[C@H](CN1C(=O)[C@@H](NC(=O)N[C@H](C(=O)C1CC1)C1CCCCC1)C(C)(C)C)C2(C)C (mixture of isomers) | 500 nM | 55 µM·h | 10 nM | > 5000 nM |  |  |
| C#CCCC(NC(=O)[C@@H]1[C@@H]2[C@H](CN1C(=O)[C@@H](NC(=O)N[C@H](C(=O)C1CC1)C(C)C)C(C)(C)C)C2(C)C)C(=O)C(=O)NC1CC1 (mixture of isomers) | 70 nM | 4.8 µM·h | 8 nM | > 5000 nM | 900 nM |  |
| CC(C)(C)[C@H](NC(=O)NC1(C(=O)OCc2ccccc2)CCCCC1)C(=O)N1C[C@H]2[C@@H]([C@H]1C(=O)NC(CC1CC1)C(=O)C(N)=O)C2(C)C (mixture of isomers) | 20 nM |  | 49 nM | > 5000 nM |  | Stability [5]: 4.3%; Vd [6]: 3.5 L/kg; AUC [7]: 9.3 µM·h; half-life [8]: 2.9 h; Vd [9]: 1.7 L/kg; AUC [10]: 0.05 µM·h; Stability [11]: 0.8%; bioavailability [12]: 3%; clearance [13]: 28 mL/min/kg; half-life [14]: 3.1 h; bioavailability [15]: 0%; clearance [16]: 43 mL/min/kg; AUC [17]: 3.4 µM·h |
| CC(C)[C@H](NC(=O)N[C@H](C(=O)N1C[C@H]2[C@@H]([C@H]1C(=O)NC(CC1CC1)C(=O)C(N)=O)C2(C)C)C(C)(C)C)C(=O)c1ccccn1 (mixture of isomers) | 200 nM | 0.42 µM·h | 8 nM | > 5000 nM |  |  |
| CC(C)(C)[C@H](NC(=O)N[C@H](C(=O)C1CC1)C1CCCCC1)C(=O)N1C[C@H]2[C@@H]([C@H]1C(=O)NC(CC1CC1)C(=O)C(N)=O)C2(C)C (mixture of isomers) | 100 nM | 1.4 µM·h | 8 nM | > 5000 nM | 2700 nM |  |
| C#CCCC(NC(=O)[C@@H]1[C@@H]2[C@H](CN1C(=O)[C@@H](NC(=O)N[C@H](C(=O)C1CC1)C1CCCCC1)C(C)(C)C)C2(C)C)C(=O)C(=O)NCC=C (mixture of isomers) | 250 nM | 24 µM·h | 9 nM | > 5000 nM | 8500 nM |  |
| CC(C)(C)[C@H](NC(=O)N[C@H](C(=O)c1ccccn1)C1CCCCC1)C(=O)N1C[C@H]2[C@@H]([C@H]1C(=O)NC(CC1CC1)C(=O)C(N)=O)C2(C)C (mixture of isomers) | 90 nM | 1.4 µM·h | 7 nM | > 5000 nM | 800 nM |  |
| CC(C)[C@H](NC(=O)N[C@H](C(=O)N1C[C@H]2[C@@H]([C@H]1C(=O)NC(CC1CC1)C(=O)C(N)=O)C2(C)C)C(C)(C)C)C(=O)c1ccccc1 (mixture of isomers) | 80 nM |  | 5 nM | > 5000 nM |  | AUC [18]: 0.26 µM·h |
| CC(C)[C@H](NC(=O)N[C@H](C(=O)N1C[C@H]2[C@@H]([C@H]1C(=O)NC(CC1CC1)C(=O)C(N)=O)C2(C)C)C(C)(C)C)C(=O)c1nccs1 (mixture of isomers) | 90 nM | 0.15 µM·h | 9 nM | > 5000 nM |  |  |
| C=CCNC(=O)C(=O)C(CCC)NC(=O)[C@@H]1[C@@H]2[C@H](CN1C(=O)[C@@H](NC(=O)N[C@H](C(=O)C1CC1)C(C)C)C(C)(C)C)C2(C)C (mixture of isomers) | 600 nM | 26 µM·h | 25 nM | > 5000 nM |  |  |
| C#CCCC(NC(=O)[C@@H]1[C@@H]2[C@H](CN1C(=O)[C@@H](NC(=O)N[C@H](C(=O)C1CC1)C1CCCCC1)C(C)(C)C)C2(C)C)C(=O)C(=O)NC1CC1 (mixture of isomers) | 55 nM | 11 µM·h | 4 nM | > 5000 nM | 2900 nM |  |
| CC(C)(C)[C@H](NC(=O)N[C@H](C(=O)N1C[C@H]2[C@@H]([C@H]1C(=O)NC(CC1CC1)C(=O)C(N)=O)C2(C)C)C(C)(C)C)C(=O)OCc1ccccc1 (mixture of isomers) | 50 nM |  | 67 nM | > 5000 nM |  |  |
| CC(C)(C)NC(=O)N[C@H](C(=O)N1C[C@H]2[C@@H]([C@H]1C(=O)NC(CC1CCC1)C(=O)C(N)=O)C2(C)C)C(C)(C)C (stereo partly specified) [BOCEPREVIR] | 350 nM | 0.14 µM·h | 14 nM | > 5000 nM |  | concentration at 8 h [19]: 300 nM |
| CC(C)C(=O)[C@@H](NC(=O)N[C@H](C(=O)N1C[C@H]2[C@@H]([C@H]1C(=O)NC(CC1CC1)C(=O)C(N)=O)C2(C)C)C(C)(C)C)C(C)C (mixture of isomers) | 150 nM |  | 12 nM | > 5000 nM |  |  |
